Screening data from PubChem.
Shown are actives, neighbours in structure and some others; about 4.3% of the full set was active somewhere.
OX1R antag-1 – OX1R (human) antagonism | O43613 | OX1R-expressing cells, FRET antagonist read-out | inhibition, % at 6.6 µM | 1.8% of 330,000 active | AID 485270; in the data active means inhibition mostly above about 38%, no sharp cut-off; inactive means mostly below about 40%;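 further: 0% = agonist challenge alone and 100% = reference antagonist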
GalR3 antagonist – human GalR3 antagonism; inhibition, % at 3 µM; HEK293 GalR3-CNG cAMP membrane potential fluorescence; galR3 body fused to GalR1 C-terminus; O60755; AID 651719; 0.44% of 360,000 active;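 active means inhibition above the screen-wide average plus 3 SD, cut at about 13% in these data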;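 further: forskolin and galanin both at EC90 stimulate the cells; cAMP rise reported by CNG channel membrane potential dye signal; 0% = forskolin plus galanin with DMSO and 100% = forskolin alone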
CHO parental Ca – counter-screen: ATP calcium response change in parental CHO cells; 0.63% of 330,000 active; inhibition, % at 5.6 µM; parental CHO-K1, ATP-induced calcium, Fluo-8 fluorescence;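 active means inhibition above that plate's mean sample inhibition plus 3 SD, cut at about 26% in these data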;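 further: 0% = ATP-challenged DMSO wells and 100% = DMSO wells without ATP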
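Test system: untransfected parental CHO cell line; also added: ATP stimulus; dosing: 5.6 µM, single dose; signal: calcium-sensitive Fluo-8 fluorescence; measure: percent inhibition of ATP-evoked calcium rise, normalized to controls; benchmarks: low control ATP plus DMSO, high control DMSO only; replication: one well per compound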
TAAR1 ag – agonists of human TAAR1; 0.99% of 360,000 active; CHO RD-HGA16 TAAR1, Fluo-8 calcium fluorescence; vehicle wells 0%, saturating PEA agonist 100%; activation, % at 3 µM;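 active means activation above the mean activation of all test compounds in the run plus 3 SD, cut at about 38% in these data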
Target sequence (Q96RJ0 whole entry, looked up): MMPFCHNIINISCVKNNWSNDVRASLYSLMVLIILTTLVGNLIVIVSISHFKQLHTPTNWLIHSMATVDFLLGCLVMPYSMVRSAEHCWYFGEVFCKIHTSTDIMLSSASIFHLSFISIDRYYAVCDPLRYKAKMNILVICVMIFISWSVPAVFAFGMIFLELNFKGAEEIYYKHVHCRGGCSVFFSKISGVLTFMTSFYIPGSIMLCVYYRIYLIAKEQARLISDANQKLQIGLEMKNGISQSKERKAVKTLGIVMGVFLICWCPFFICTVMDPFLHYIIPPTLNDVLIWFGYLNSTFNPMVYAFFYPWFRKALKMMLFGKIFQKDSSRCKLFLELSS
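Signal – calcium-sensitive Fluo-8 signal, excitation 470-495, emission 515-575 nm · System – RD-HGA16 (CHO) cells co-expressing Gα16 and hTAAR1 · Incubation – 17-24 h seeding, 75 min 37 °C dye, 30 min RT · Compound dosing – 3 µM single concentration · Repeats – no replicates (n 1)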
TAAR1 antag – human TAAR1 antagonism; Q96RJ0; CHO RD-HGA16 TAAR1, Fluo-8 calcium fluorescence, antagonist; inhibition, % at 3 µM; 1.5% of 360,000 active;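 active means inhibition above a per-plate cutoff, the mean inhibition of test compounds on that plate plus 3 SD, cut at about 49% in these data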;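 further: 0% = DMSO plus EC80 beta-PEA response and 100% = DMSO alone without agonist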
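Test system: CHO RD-HGA16 cells bearing hTAAR1 | Reagent: β-PEA, EC80 | Compound dosing: 3 µM, single point | Schedule: Dye loading 75 min at 37 °C, then 30 min room temperature | Signal: Calcium fluorescence with Fluo-8 | Evaluation: Percent inhibition of PEA-evoked calcium signal, max/basal emission ratio | Control set: DMSO-only wells and EC80 β-PEA-stimulated wells | Repeats: Singlicate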
OX1R antag-2 – antagonists of human orexin 1 receptor; O43613; 0.43% of 330,000 active; CHO/OX1R cells, Fluo-8 calcium fluorescence, orexin A; inhibition, % at 5 µM; AID 434989;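 active means inhibition above its plate's threshold, mean inhibition of all tested compounds on the plate plus 3 SD, cut at about 37% in these data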;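 further: 0% = orexin A challenge wells and 100% = SB-334867-A antagonist wells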
Active calls of the source: *; . = no result given.

SMILES	OX1R antag-1	GalR3 antagonist	CHO parental Ca	TAAR1 ag	TAAR1 antag	OX1R antag-2
CCCN(CCC)CC(O)CN(c1ccccc1)S(=O)(=O)c1ccc(C)cc1 (stereo not drawn)	11.4	-3.3	-13.0	3.9	12.3	-38.8
N#CCCN1CCN(C2=NC(=O)/C(=C\c3cccs3)S2)CC1	42.0*	-10.4	10.8	6.1	5.4	-5.0
CC1Cc2ccccc2N1C(=O)c1ccc(N2CCCCC2)c([N+](=O)[O-])c1 (stereo not drawn)	50.1*	4.4	-16.4	2.8	42.0	-12.5
COc1ccc(-c2ccnc3cc(C(=O)O)nn23)cc1	56.8*	-3.2	6.1	0.7	0.0	-18.8
OC[C@@H]1CN(Cc2ccc(-c3ccccc3)cc2)C[C@H](n2cnc3c(NCc4ccc(F)cc4)ncnc32)O1	.	-8.8	.	6.1	23.4	.
O=C(NNC(=S)NC(=O)c1ccco1)c1ccc(F)cc1	0.1	-2.7	27.1	8.7	-16.8	42.4
COc1ccc(CNC(=O)Cn2ccc3cc(S(=O)(=O)N4CCCC4)ccc32)cc1OC	26.2	-0.7	-3.1	31.3	-12.3	-26.4
CC(NC(=O)/C=C/c1ccccc1[N+](=O)[O-])C1CC2CCC1C2 (stereo not drawn)	44.8	-7.7	-23.7	-1.3	-3.9	-37.7
CCCn1c(=N)c(C(=O)NC2CCCC2)cc2c(=O)n3cccc(C)c3nc21	80.8*	-1.7	-18.8	6.9	1.3	-19.6
COc1ccc(C(=O)c2nccc3cc(OC)c(OC)cc23)cc1OC	69.0*	.	-6.3	.	.	-24.8
CNc1nc(N/N=C/c2cc3c(cc2[N+](=O)[O-])OCO3)nc(Nc2ccccc2)n1	43.6*	-5.0	-23.9	11.5	5.2	-13.0
O=C(Nc1ccc2cccnc2c1)c1ccc(Br)cc1	29.7*	-5.3	-13.2	2.2	-12.1	1.8
O=C(OCCOc1ccc(Cl)cc1)c1cc(S(=O)(=O)N2CCCCC2)ccc1N1CCOCC1	.	-8.6	.	0.3	32.2	.
CCCCN1C(=O)C(CC(=O)NCCc2ccccn2)CC(C(=O)N(C(C)C)C(C)C)=C1C (stereo not drawn)	.	-0.4	.	41.6*	-14.6	.
O=c1[nH]nc(Cc2ccc(-c3cccc(Cl)c3)o2)c2ccccc12	71.5*	-0.3	38.2	13.0	30.8	55.3*
CCS(=O)(=O)N1Cc2ccccc2CC1C(=O)Nc1ncc(C)s1 (stereo not drawn)	7.7	-6.1	-5.1	10.1	1.6	-21.5
CCN(CC)S(=O)(=O)c1ccc(/C=C/C(=O)OCC(=O)Nc2cccnc2Cl)cc1	6.5	-7.0	-8.4	17.4	49.3*	5.3
Cc1ccc(C(OCC(O)CNCc2ccc(F)cc2)c2ccccc2)cc1 (stereo not drawn)	-14.4	-8.1	4.5	40.1*	32.4	-19.8
COC(=O)[C@@]1(Sc2ccc(C)cc2)CC(=O)N(c2ccc(Cl)cc2)[C@@H]1c1ccccc1	.	-4.1	.	1.1	47.7	.
CCN(CC)c1ccc2cc(-c3nnc(-c4ccncc4)o3)c(=O)oc2c1	.	-0.5	.	39.7*	23.5	.
Cc1nc(C)c(-c2ccc(SCC(=O)Nc3cccc(Cl)c3)nn2)s1	39.0	0.0	-0.8	7.7	51.9*	-10.9
O=c1[nH]c(=O)n(C2OC(CO)C(O)C2O)c2c1CCCC2 (stereo not drawn)	.	2.1	.	-0.5	6.3	.
N#Cc1cc2cc(Cl)ccc2[nH]c1=O	.	-1.6	.	3.4	-17.1	.
CN1CCS/C1=C/C=C1/SC(=S)N(Cc2ccccc2)C1=O	21.0	-3.8	23.2	36.2	12.5	41.2
